Measurements gathered from unrelated publications.
Each line is one published result; the experiments were not run side by side.
Effect on: binding
USP7: Ubiquitin carboxyl-terminal hydrolase 7 (USP7, Homo sapiens, UniProt Q93009)
MET: Hepatocyte growth factor receptor (MET, Homo sapiens, UniProt P08581)
Tumor necrosis factor receptor superfamily member 9: Tumor necrosis factor receptor superfamily member 9 (Homo sapiens, UniProt Q07011)

CN1CN(c2ccccc2)C2(CCN(CCCC(=O)c3ccc(F)cc3)CC2)C1=O — Kd (D(2) dopamine receptor (Drd2, Rattus norvegicus, UniProt P61169); radioligand; cell membranes): 0.09 nM
CC(C)C[C@H](NC(=O)[C@@H]1CCCN1C(=O)[C@H](Cc1ccccc1)NC(=O)[C@H](CCC(=O)O)NC(=O)[C@@H](N)CC(N)=O)C(=O)N[C@@H](CS)C(=O)N[C@@H](CO)C(=O)N[C@@H](CC(C)C)C(=O)N1CCC[C@H]1C(=O)N[C@@H](CCC(=O)O)C(=O)NCC(=O)O — Kd (USP7; ITC; pH 8): 118000 nM
Cc1n[nH]c2c(-c3cn(C(C)c4ccccc4)c(=O)[nH]c3=O)cccc12 (stereo not shown) — Kd (MET): 200 nM
CC[C@H](C)[C@H](NC(=O)[C@H](CC(C)C)NC(=O)CNC(=O)[C@@H](N)CCCCN)C(=O)N[C@@H](CC(=O)O)C(=O)N[C@@H](Cc1ccc(O)cc1)C(=O)N[C@@H](Cc1ccc(O)cc1)C(=O)N[C@@H](CC(C)C)C(=O)N[C@@H](CCSC)C(=O)N1CCC[C@H]1C(=O)N[C@@H](CO)C(=O)N[C@@H](CC(C)C)C(=O)N[C@@H](CO)C(=O)N[C@H](C(=O)N[C@H](C(=O)N[C@@H](CO)C(=O)N[C@@H](CCCNC(=N)N)C(=O)N[C@@H](CO)C(=O)NCC(=O)N[C@@H](CCCCN)C(=O)O)[C@@H](C)O)[C@@H](C)O — Kd (USP7; ITC; pH 8): 25900 nM
CCCC[C@@H]1NC(=O)[C@H](Cc2ccc(O)cc2)NC(=O)[C@@H]2CCCN2C(=O)[C@H](CC(=O)O)NC(=O)[C@H](C)NC(=O)[C@H](Cc2ccccc2)NC(=O)[C@@H]2CSCCC(=O)N3CN(CN(C3)C(=O)CCSC[C@@H](C(=O)N[C@@H](C)C(N)=O)NC1=O)C(=O)CCSC[C@H](NC(C)=O)C(=O)N[C@@H](CC(C)(C)C)C(=O)N1CCC[C@H]1C(=O)N[C@@H](CCC(=O)O)C(=O)N[C@H](CCCCNC(=O)CCc1cn(CCOCCOCCOCCOCCOCCC(=O)N[C@H]3CSCCC(=O)N4CN5CN(C4)C(=O)CCSC[C@H](NC(=O)CNC(=O)[C@H](Cc4ccccc4)NC(=O)[C@@H]4CCCN4C3=O)C(=O)N[C@@H](CCSC)C(=O)N[C@@H](CCCCNC(=N)N)C(=O)N[C@@H](CC(=O)O)C(=O)N[C@@H](Cc3c[nH]c4ccccc34)C(=O)N[C@@H](CO)C(=O)N[C@@H]([C@@H](C)O)C(=O)N3CCC[C@H]3C(=O)N3C[C@H](O)C[C@H]3C(=O)N[C@@H](Cc3c[nH]c4ccccc34)C(=O)N[C@H](C(N)=O)CSCCC5=O)nn1)C(=O)N1CCC[C@H]1C(=O)N[C@@H](Cc1ccc(O)cc1)C(=O)N2 — Kd (Tumor necrosis factor receptor superfamily member 9; SPR): 3.7 nM
CCCCC1(CCCCCCCCCCCCC(=O)O)OCC(C)(C)N1[O] (stereo not shown) — Kd (kcsA (Streptomyces lividans, UniProt P0A334)): 100 to 1000 nM
CCCC[C@@H]1NC(=O)[C@H](Cc2ccc(O)cc2)NC(=O)[C@@H]2CCCN2C(=O)[C@H](CC(=O)O)NC(=O)[C@H](C)NC(=O)[C@H](Cc2ccccc2)NC(=O)[C@@H]2CSCCC(=O)N3CN(CN(C3)C(=O)CCSCCC(=O)N[C@@H](CC(C)(C)C)C(=O)N3CCC[C@H]3C(=O)N[C@@H](CCC(=O)O)C(=O)N[C@H](CCCCNC(=O)CCc3cn(CCOCCOCCOCCOCCOCCC(=O)N[C@H]4CSCCC(=O)N5CN6CN(C5)C(=O)CCSC[C@H](NC(=O)[C@@H](CC(=O)O)NC(=O)[C@H](Cc5cccc7ccccc57)NC(=O)[C@@H]5CCCN5C4=O)C(=O)N[C@@H](CCSC)C(=O)N[C@@H](CCCCNC(=N)N)C(=O)N[C@@H](CC(=O)O)C(=O)N[C@@H](Cc4c[nH]c5ccccc45)C(=O)N[C@@H](CO)C(=O)N[C@@H]([C@@H](C)O)C(=O)N4CCC[C@H]4C(=O)N4C[C@H](O)C[C@H]4C(=O)N[C@@H](Cc4c[nH]c5ccccc45)C(=O)N[C@H](C(N)=O)CSCCC6=O)nn3)C(=O)N3CCC[C@H]3C(=O)N[C@@H](Cc3ccc(O)cc3)C(=O)N2)C(=O)CCSCCNC1=O — Kd (Tumor necrosis factor receptor superfamily member 9; SPR): 49 nM
C[C@@H](c1ccccc1)n1cc(-c2cc(F)cc(F)c2)c(=O)[nH]c1=O — Kd (MET): 1000 nM
CCCC[C@@H]1NC(=O)[C@H](Cc2ccc(O)cc2)NC(=O)[C@@H]2CCCN2C(=O)[C@H](CC(=O)O)NC(=O)[C@H](C)NC(=O)[C@H](Cc2ccccc2)NC(=O)[C@@H]2CSCCC(=O)N3CN(CN(C3)C(=O)CCSC[C@@H](C(=O)N[C@@H](C)C(N)=O)NC1=O)C(=O)CCSC[C@H](NC(=O)[C@H](C)NC(C)=O)C(=O)N[C@@H]([C@@H](C)CC)C(=O)N[C@@H](CCC(=O)O)C(=O)N[C@@H](CCC(=O)O)C(=O)N[C@H](CCCCNC(=O)CCc1cn(CCOCCOCCOCCOCCOCCC(=O)N[C@H]3CSCCC(=O)N4CN5CN(C4)C(=O)CCSC[C@H](NC(=O)[C@@H](CC(=O)O)NC(=O)[C@H](Cc4cccc6ccccc46)NC(=O)[C@@H]4CCCN4C3=O)C(=O)N[C@@H](CCSC)C(=O)N[C@@H](CCCCNC(=N)N)C(=O)N[C@@H](CC(=O)O)C(=O)N[C@@H](Cc3c[nH]c4ccccc34)C(=O)N[C@@H](CO)C(=O)N[C@@H]([C@@H](C)O)C(=O)N3CCC[C@H]3C(=O)N3C[C@H](O)C[C@H]3C(=O)N[C@@H](Cc3c[nH]c4ccccc34)C(=O)N[C@H](C(N)=O)CSCCC5=O)nn1)C(=O)N[C@@H](CCC(N)=O)C(=O)N[C@@H](Cc1ccc(O)cc1)C(=O)N2 — Kd (Tumor necrosis factor receptor superfamily member 9; SPR): 43 nM
CC(c1ccccc1)n1cc(-c2cc(F)cc3c(C#N)n[nH]c23)c(=O)[nH]c1=O (stereo not shown) — Kd (MET): 79.4 nM
